# m-calpain inh: blocks pig calpain II enzyme activity; inhibition, % at 16 µM; 220,000 compounds, 0.37% hits; AID 1236; purified calpain II, fluorogenic peptide substrate, 30 min;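 active = inhibition above about 50%, limit read from the data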
# Rad51 HR inh: blocks human Rad51 in homologous recombination. inhibition, % at 10 µM. hRad51 DNA strand exchange, fluorescence dequenching. AID 1385. Q06609. 200,000 compounds, 0.085% hits;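 active = inhibition above 40% at the single screening dose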;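 also: 0% = DMSO control wells and 100% = blanks with heterologous ssDNA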
#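 material = hRad51 filaments on single-stranded DNA | reagent = Donor/quencher-labelled 47-bp dsDNA substrate | compound = 10 µM final, single point | schedule = strand-exchange reaction 15 min at room temperature | measured by = fluorescein emission 520 nm, excitation 485 nm | read-out basis = % inhibition versus plate control and blank means | benchmarks = plate controls and plate blanks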
# Efa HMGR inh: inhibitors of class II HMG-CoA reductase from Enterococcus faecalis; purified E. faecalis HMGR, NADPH absorbance 340 nm kinetic; inhibition, % at 10 µM; 190,000 compounds, 0.41% hits; AID 1066;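 active = inhibition above a set limit, the median over all tested compounds plus 3 SD, cut at about 9.5% in these data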;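 also: enzyme runs in reverse so mevalonate oxidation gives rising NADPH absorbance; 0% = complete reaction with DMSO and 100% = background rate lacking mevalonate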
# PMI act satM6P: activators of human phosphomannose isomerase at near-saturating mannose 6-phosphate. P34949. coupled PMI enzyme assay, resazurin fluorescence, 20 min; stronger effect = higher value; 1 = untreated enzyme, 0 = substrate-free blank. activation factor at 20 µM. 190,000 compounds, 0.34% hits. AID 1216;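 active = activation factor of 2 or more at 20 µM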
# Target sequence (P34949 whole entry, looked up): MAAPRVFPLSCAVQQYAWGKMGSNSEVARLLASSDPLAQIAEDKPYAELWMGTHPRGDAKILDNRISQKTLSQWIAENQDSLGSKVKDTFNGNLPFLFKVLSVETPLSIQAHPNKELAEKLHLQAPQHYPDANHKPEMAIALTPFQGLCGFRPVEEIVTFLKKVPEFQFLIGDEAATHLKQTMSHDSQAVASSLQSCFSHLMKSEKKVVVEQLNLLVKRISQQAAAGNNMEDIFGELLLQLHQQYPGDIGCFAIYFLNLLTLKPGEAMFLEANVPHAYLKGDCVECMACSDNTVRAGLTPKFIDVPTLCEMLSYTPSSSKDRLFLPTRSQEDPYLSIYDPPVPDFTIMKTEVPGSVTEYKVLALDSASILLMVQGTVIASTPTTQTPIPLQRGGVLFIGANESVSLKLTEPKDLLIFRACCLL
#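 Material: human phosphomannose isomerase with PGI, G6PDH, diaphorase coupling enzymes; amount: PMI at 15 ng/mL final; also added: Mannose-6-phosphate 1.0 mM (near-saturating) plus 0.22 mM NADP+; incubation: enzyme reaction with compound 20 min at room temperature; signal: resorufin fluorescence (Ex 544/Em 590 nm) from resazurin via diaphorase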
# PMI activator: activators of human phosphomannose isomerase; purified human PMI, coupled resazurin fluorescence, 20 min; stronger effect = higher value; 1 = vehicle control, 0 substrate-free wells; P34949; AID 1214; 190,000 compounds, 0.005% hits; activation factor at 20 µM;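 active = activation factor of 2 or more at 20 µM, relative to plate controls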
# * marks the source's active call; other numbers are inactive results; i = inactive; nt = no result shown. Compounds with a hit are over-represented: about 1.1% of the library has one in this group of screens.
SMILES,m-calpain inh,Rad51 HR inh,Efa HMGR inh,PMI act satM6P,PMI activator
Cc1cc(-c2nc3ncccc3o2)ccc1NC(=S)NC(=O)C(C)C,6,-1,-6,0.9,0.9
CSCCC(N=C(NS(=O)(=O)c1ccc(C)cc1)c1ccccc1)C(=O)O (stereo not given),-11,nt,nt,nt,nt
CCOC(=O)c1oc2ccc(CNCCO)c(Cl)c2c1C,-24,-15,10*,1.1,1
CC(=O)c1c(COC(=O)c2ccccc2Cl)nc2ccccc2[n+]1[O-],7,8,nt,nt,nt
O=C(/C=C/c1cccs1)c1ccc(NC(=O)c2ccccc2F)cc1,6,-8,18*,0.9,1
Cc1ccc(N2C(=O)C3C(C2=O)C(C(=O)c2ccc(Cl)cc2)N2CCCC32)cc1 (stereo not given),-104,-54,-1,2*,1.6
O=C(Nc1ccc2c(c1)OCO2)C1CCN(C(=O)c2ccc(Cl)cc2)CC1,-25,-105,-7,0.9,0.9
Cc1oc(-c2ccc3c(c2)OCCO3)cc1C(=O)NC(Cc1ccccc1)C(=O)O (stereo not given),-46,nt,1,1.1,1.1
CC(C)NC(=S)N/N=C/C1=CCC2CC1C2(C)C (stereo not given),51*,-5,1,1,1
Cc1ccccc1CN(c1ccc(C(=O)N/N=C/c2ccc(OCC(N)=O)cc2)cc1)S(C)(=O)=O,-46,nt,-3,0.9,0.9
CCOC(=O)C(=CNc1cccc(C)c1C)C(=O)OCC,52*,0,-2,1,1
O=C(Nc1cc(C(=O)N2CCOCC2)ccc1N1CCCC1)c1cccs1,-12,7,-4,2.1*,1.7
CCOC(=O)[C@@H]1[C@H]2COc3ccc(Br)cc3[C@@H]2N2C(=O)N(c3ccc(Cl)cc3)C(=O)[C@]12C,nt,16,nt,nt,nt
COC(=O)c1ccc(CNC(=O)COC(=O)C23CC4CC(CC(C4)C2)C3)cc1,20,nt,-5,1,0.9
COC(=O)/C(=N/Nc1ccccc1C)N1CCCc2ccccc21,1,-11,-2,2*,1.5
N#C/C(=C\c1ccc(OC(F)F)cc1)C(=O)N1CCCCC1,-16,-5,nt,nt,nt
O=C(c1ccco1)N(Cc1ccc([N+](=O)[O-])cc1)c1ccc(Br)cc1,21,-2,-3,0.9,0.8
O=C(O)c1ccc(-n2cc(-c3cc4ccccc4oc3=O)[nH]c2=S)cc1,i,-4,2,2.4*,1.7
O=C(c1ccco1)N(Cc1cccc([N+](=O)[O-])c1)c1ccc(Br)cc1,52*,nt,-1,0.8,0.8
Oc1ccc(N2CCN(C(c3ccccn3)c3nnnn3C3CCCC3)CC2)cc1 (stereo not given),18,-3,0,0.5,0.8
O=C(Nc1ccccc1)Nc1ccc2ocnc2c1,7,-2,18*,0.9,0.9
OC(COc1ccc2c(c1)CCC2)Cn1cnc2ccccc21 (stereo not given),23,128*,0,1.1,1
CC(C)(C)c1ccc(C(=O)Nc2cccc([N+](=O)[O-])c2)cc1,50*,10,-3,1,1
COC(=O)C1=C(C)N(C)C(C)=C(C(=O)OC)C1c1ccc(C(=O)OC)cc1,-16,4,-3,1.1,1
Cc1ccc(F)c(NC(=O)/C(C#N)=C(\O)c2ccc(C(C)(C)C)cc2)c1,18,2,-4,1,1.1
SMILES,m-calpain inh,Rad51 HR inh,Efa HMGR inh,PMI act satM6P,PMI activator
CCn1cc([N+](=O)[O-])c(C(=O)Nc2nc3ccc(OC)cc3s2)n1,18,32,-2,0.9,0.9
Cc1ccc(CNC(=O)c2ccc(CN3CCOCC3)cc2)cc1,10,1,11*,1,1.1
Cc1ccc(-c2[nH]ncc2/C=N/n2c(COc3ccccc3C)nc3ccccc3c2=O)cc1,61*,25,-4,1.1,1.1
CC1CCCC(NC(=O)COC(=O)COc2ccccc2Cl)C1C (stereo not given),9,1,11*,1.1,1.2
COc1ccc(C2Nc3ccccc3C(=O)N2NS(=O)(=O)c2ccc(C)cc2)cc1 (stereo not given),-441,-3,13*,0.9,1
COc1ccc(/C=C2\SC(N3CCc4ccccc4C3)=NC2=O)cc1OC,-39,2,-1,1,0.8
COc1ccc(/C=C2/C(=O)OCc3cc(OC)c(OC)cc32)cc1,-13,2,-1,0.9,0.9
Cc1cc(C(F)(F)F)nc(SCCN2CCOCC2)c1C#N,9,-23,-3,2.2*,1.7
CC(=O)N1CCN(c2ccc(NC(=O)c3ccc4c(c3)OCCO4)cc2)CC1,3,1,-1,0.9,0.9
CC[C@@H](C)C(NC(=O)OC(C)(C)C)c1cn([C@@H](Cc2ccc(O)cc2)C(=O)N2CCN(C(=O)OC(C)(C)C)CC2)nn1 (stereo not given in full),8,-2,-8,1,0.9
N#Cc1c(-c2ccccc2Cl)cc(-c2ccccc2)[nH]c1=S,-8,0,1,2.5*,1.6
COc1cccc(CN2CCN(C3CCN(c4cccc(C)c4C)CC3)CC2CCO)c1 (stereo not given),-12,8,0,0.8,0.8
COc1cccc(C2=CC(c3ccc(OC)c(OC)c3OC)n3nnnc3N2)c1 (stereo not given),32,6,-2,1.2,1.1
O=C(CCn1c(=O)[nH]c2ccsc2c1=O)NCc1ccc(F)cc1,52*,16,-7,1,1
CCOC(=O)c1cc(COc2cc(Cl)cc(Cl)c2)on1,28,19,nt,nt,nt
Cc1ccc(NC(=S)N(CCN2CCCCC2)Cc2ccco2)cc1Cl,16,9,-1,0.9,0.8
Cc1ccc(C(=O)C[n+]2cc(Br)cc(Br)c2)cc1,25,16,nt,nt,nt
Cc1cccc(Oc2ccc(Cl)cc2N)c1,50*,0,-4,1.2,1.1
Cc1ccc(/C=N/Nc2ccc(C(=O)O)cc2)o1,3,22,-9,1.1,1.1
COc1cc2c(cc1OC)CN(CC(=O)NC(=O)NCc1ccccc1)CC2,-29,nt,-7,1,1.1
COc1cccc(NC(=O)c2ccc3snnc3c2)c1,-5,-4,17*,1.1,1
O=C1CSC(c2cccnc2)N1c1cccc(Cl)c1 (stereo not given),9,9,13*,1.1,1.1
O=C(N/N=C1\CCc2ccccc21)c1ccc(O)cc1,13,-4,12*,0.9,1
Cc1cc(C)cc(NC(=S)NCc2ccc3[nH]c4c(c3c2)CCCC4)c1,-45,nt,-4,1,1
COC(=O)C(C)n1cnc2c(nnn2-c2ccc(OC)cc2)c1=O (stereo not given),-3,2,14*,1,1
Cc1sc(-n2c(C)cc(/C=C3\SC(=S)NC3=O)c2C)c(C#N)c1C,-14,-32,11*,1.1,1
COc1ccc(C(=O)CCC(C)(C)[N+](=O)[O-])cc1,-17,-8,12*,1,1.1
COc1ccc(C(=O)N2c3cc4c(cc3C(C)=CC2(C)C)OCO4)cc1,52*,-5,-2,1,0.9

# From PubChem
